According to ChEMBL document CHEMBL1157698, “Enhancing the intestinal absorption of molecules containing the polar guanidino functionality: a double-targeted prodrug approach” (J Med Chem, 2010):

T1: Serine hydrolase BPHL (Homo sapiens) (UniProt Q86WA6)
T1 sequence (whole entry): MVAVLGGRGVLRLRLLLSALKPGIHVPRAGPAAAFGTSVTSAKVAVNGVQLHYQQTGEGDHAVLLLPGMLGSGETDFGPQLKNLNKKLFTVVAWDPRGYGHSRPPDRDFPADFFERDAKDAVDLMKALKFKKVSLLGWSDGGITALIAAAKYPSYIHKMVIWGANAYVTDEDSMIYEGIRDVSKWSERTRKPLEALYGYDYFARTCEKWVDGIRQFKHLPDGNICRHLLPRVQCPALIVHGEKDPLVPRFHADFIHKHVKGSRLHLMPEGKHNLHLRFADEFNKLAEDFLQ

T2: Solute carrier family 15 member 1 (Homo sapiens, UniProt P46059)
T2 sequence (P46059 whole entry): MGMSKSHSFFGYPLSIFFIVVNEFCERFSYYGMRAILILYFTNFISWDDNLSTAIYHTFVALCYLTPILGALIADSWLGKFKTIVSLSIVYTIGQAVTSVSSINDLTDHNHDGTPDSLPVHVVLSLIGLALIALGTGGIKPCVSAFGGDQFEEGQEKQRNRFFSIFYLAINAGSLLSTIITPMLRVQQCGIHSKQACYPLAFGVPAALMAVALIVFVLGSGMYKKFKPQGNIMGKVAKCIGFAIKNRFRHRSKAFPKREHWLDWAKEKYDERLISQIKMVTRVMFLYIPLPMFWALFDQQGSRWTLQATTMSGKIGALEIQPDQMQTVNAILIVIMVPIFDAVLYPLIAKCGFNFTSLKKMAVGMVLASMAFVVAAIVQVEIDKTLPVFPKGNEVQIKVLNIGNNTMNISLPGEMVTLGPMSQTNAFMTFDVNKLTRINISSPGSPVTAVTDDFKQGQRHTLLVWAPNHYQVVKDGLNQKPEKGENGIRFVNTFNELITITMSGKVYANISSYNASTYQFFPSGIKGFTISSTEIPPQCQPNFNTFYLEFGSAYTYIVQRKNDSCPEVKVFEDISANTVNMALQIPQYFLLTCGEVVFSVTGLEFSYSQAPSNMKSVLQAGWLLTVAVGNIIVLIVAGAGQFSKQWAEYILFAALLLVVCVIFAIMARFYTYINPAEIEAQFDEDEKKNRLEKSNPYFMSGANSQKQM


Key:
[1] = Chemical stability in pH 6 buffer after 2 hrs; type: physicochemical; settings: pH 6, 2 h
Summary of the method: (§1)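 Hydrolysis at 37 °C in pH 6.0 uptake buffer (140 mM NaCl, 5.4 mM KCl, 1.8 mM CaCl2, 0.8 mM MgSO4, 5 mM glucose, 25 mM MES) or 10 mM phosphate pH 7.4. Compound added from 200 mM DMSO stock. […] Triplicate, mean ± SEM.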

[2] = Chemical stability assessed as half life of hydrolysis in pH 7.4 buffer; type: physicochemical; settings: for t1/2: buffer; summary of the method: as §1
HeLa [3] = assay: Stability in human HeLa cell homogenate assessed as half life of hydrolysis; type: ADME, cell-based
Summary of the method: (§2)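 Homogenates from HeLa or Caco-2 cells: NaCl-washed, collected in 10 mM phosphate pH 7.4, sonicated on ice, spun 10,000 rpm 10 min at 4 °C; supernatant adjusted to 500 μg/mL protein. Compound added from 200 mM DMSO stock at 37 °C.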

Caco-2 [4] = assay: Stability in human Caco-2 cell homogenate assessed as half life of hydrolysis; type: ADME, Colon; summary of the method: as §2
[5] = target: T1, Serine hydrolase BPHL (Homo sapiens); assay: Ratio of Kcat to Km of human recombinant VACVase assessed as hydrolysis
Summary of the method: (§3)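 Recombinant human VACVase expressed in and purified from E. coli, stored at −80 °C, protein measured by Bio-Rad DC assay against BSA. Run in 50 mM HEPES pH 7.4 at 37 °C with 5 min buffer preincubation, enzyme added, then substrate to start. Michaelis-Menten fit; kcat = Vmax/[enzyme]0 using 28.83 kDa mass, active protein normalized to valacyclovir specific activity. Triplicate.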

[6] = target: T2, Solute carrier family 15 member 1; assay: Inhibition of human PEPT1-mediated [3H]Gly-Sar uptake in human HeLa cells; type: cell-based
Summary of the method: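 HeLa cells grown 5 days, infected with hPEPT1 adenovirus 3 days before assay, washed in pH 6.0 MES uptake buffer. Incubated 30 min at 37 °C with 10 μM Gly-Sar (0.1 μM [3H]) plus test compound at 0.05–5 mM. Cells washed ice-cold, lysed in 0.1% SDS, scintillation counted. IC50 by nonlinear fit; n=4.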

HeLa [7] = assay: Drug uptake in human HeLa cells expressing hPEPT1 after 60 mins; type: ADME, cell-based; settings: 1 h
Summary of the method: (§4)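 HeLa cells, with or without hPEPT1 adenovirus infection 3 days before assay, after 5 days' growth. Preincubated 15 min in pH 6.0 MES uptake buffer, then given 1 mM compound for 60 min at 37 °C. Cells washed in ice-cold DPBS, sonicated, TFA-precipitated (final 7%), supernatant read by HPLC and normalized to protein (nmol/mg). Donor solution stability by HPLC. Triplicate, mean ± SEM.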

[8] = Stability in human HeLa cells expressing hPEPT1 after 60 mins; type: ADME, cell-based; settings: read-out: Stability; summary of the method: as §4
HeLa [9] = assay: Drug uptake in human HeLa cells after 60 mins; type: ADME, cell-based; settings: 1 h; summary of the method: as §4
[10] = Stability in human HeLa cells after 60 mins; type: ADME, cell-based; settings: read-out: Stability; summary of the method: as §4
hPEPT1 = assay: Drug uptake in human HeLa cells expressing hPEPT1 after 60 mins relative ro control; type: ADME, cell-based; summary of the method: as §4
[11] = Stability in apical side in human Caco-2 cells at 120 mins by permeability study; type: ADME, cell-based; settings: read-out: Stability
[12] = Chemical stability in pH 7.4 buffer after 2 hrs; type: physicochemical; settings: pH 7.4, 2 h; summary of the method: as §1
HeLa [13] = assay: Stability in human HeLa cell homogenate after 2 hrs; type: ADME, cell-based; summary of the method: as §2
Caco-2 [14] = assay: Stability in human Caco-2 cell homogenate after 2 hrs; type: ADME, cell-based; settings: caco-2, 2 h; summary of the method: as §2
[15] = substrate: CC(C)[C@H](N)C(=O)OCCOCn1cnc2c(=O)nc(N)[nH]c21; assay: (§5) Activity of human recombinant VACVase assessed as hydrolysis; summary of the method: as §3
[16] = substrate: CC(C)[C@H](N)C(=O)OCc1cccc(NC(=N)N)c1; assay: as §5; summary of the method: as §3
[17] = substrate: CC[C@H](C)[C@H](N)C(=O)OCc1cccc(NC(=N)N)c1; assay: as §5; summary of the method: as §3
[18] = substrate: N=C(N)Nc1cccc(COC(=O)[C@@H](N)Cc2ccccc2)c1; assay: as §5; summary of the method: as §3
[19] = substrate: CC(C)[C@H](N)C(=O)OCCOCn1cnc2c(=O)nc(N)[nH]c21; assay: (§6) Activity of human recombinant VACVase assessed as hydrolysis measured per ug of protein; summary of the method: as §3
[20] = substrate: CC(C)[C@H](N)C(=O)OCc1cccc(NC(=N)N)c1; assay: as §6; summary of the method: as §3
[21] = substrate: CC[C@H](C)[C@H](N)C(=O)OCc1cccc(NC(=N)N)c1; assay: as §6; summary of the method: as §3
[22] = substrate: N=C(N)Nc1cccc(COC(=O)[C@@H](N)Cc2ccccc2)c1; assay: as §6; summary of the method: as §3

Molecule	Stability [1]	t1/2 [2] [h]	t1/2 (HeLa [3]) [h]	t1/2 (Caco-2 [4]) [h]	Ratio [5] [mM⁻¹ s⁻¹]	IC50 [6] [µM]	Drug uptake (HeLa [7]) [nmol/mg]	remaining at 1 h [8] [%]	Drug uptake (HeLa [9]) [nmol/mg]	remaining at 1 h [10] [%]	uptake ratio at 1 h (hPEPT1)	remaining at 2 h [11] [%]	also measured
CC(C)[C@H](N)C(=O)OCc1cccc(NC(=N)N)c1	Stable	8.227	0.338	0.08	3370	650	50.2	96.9	< 2	98	> 25	86.5	–
CC[C@H](C)[C@H](N)C(=O)OCc1cccc(NC(=N)N)c1	–	–	–	–	1580	–	–	–	–	–	–	–	–
N=C(N)Nc1cccc(COC(=O)[C@@H](N)Cc2ccccc2)c1	–	–	–	–	1660	–	–	–	–	–	–	–	–
CC(C)[C@H](N)C(=O)OCCOCn1cnc2c(=O)[nH]c(N)nc21 [VALACYCLOVIR]	Stable	–	2.37	0.522	–	1420	5.5	96.8	< 0.2	99.2	–	94.7	half-life ([2]; pH 7.4 buffer): 8.23 h
N=C(N)Nc1cccc(CO)c1 [[3-(hydroxymethyl)phenyl]guanidine]	Stable	–	–	–	–	> 3000	5.5	–	3.8	–	1.4	–	Stability [12]: Stable; Stability (HeLa [13]): Stable; Stability (Caco-2 [14]): Stable
CC(C)[C@H](N)C(=O)OCCOCn1cnc2c(=O)nc(N)[nH]c21	–	–	–	–	850	–	–	–	–	–	–	–	–
CC(C)[C@@H](N)C(=O)OCc1cccc(NC(=N)N)c1	–	–	–	–	–	–	–	–	–	–	–	98.8	–
NC(N)=Nc1cccc(COC(=O)[C@@H](N)Cc2ccccc2)c1	Stable	4.363	< 0.083	< 0.017	–	2330	14.8	83.8	1.7	87.2	8.8	3.9	–
CC[C@H](C)[C@H](N)C(=O)OCc1cccc(N=C(N)N)c1	Stable	11.75	2.287	0.993	–	630	27.7	98.7	< 2	99	> 13	96.6	–
Serine hydrolase BPHL (Homo sapiens), Q86WA6 (protein) MVAVLGGRGVLRLRLLLSALKPGIHVPRAGPAAAFGTSVTSAKVAVNGVQLHYQQTGEGDHAVLLLPGMLGSGETDFGPQLKNLNKKLFTVVAWDPRGYGHSRPPDRDFPADFFERDAKDAVDLMKALKFKKVSLLGWSDGGITALIAAAKYPSYIHKMVIWGANAYVTDEDSMIYEGIRDVSKWSERTRKPLEALYGYDYFARTCEKWVDGIRQFKHLPDGNICRHLLPRVQCPALIVHGEKDPLVPRFHADFIHKHVKGSRLHLMPEGKHNLHLRFADEFNKLAEDFLQ	–	–	–	–	–	–	–	–	–	–	–	–	Km [15]: 68 µM; kcat [15]: 58 s⁻¹; Km [16]: 46 µM; kcat [16]: 154 s⁻¹; Km [17]: 9 µM; kcat [17]: 14 s⁻¹; Km [18]: 207 µM; kcat [18]: 345 s⁻¹; Vmax [19]: 120 nmol/min; Vmax [20]: 321 nmol/min/µg; Vmax [21]: 30 nmol/min/µg; Vmax [22]: 718 nmol/min/µg
